Measurements published in ChEMBL document CHEMBL2057182, “Synthesis and biological evaluation of α-methylidene-δ-lactones with 3,4-dihydrocoumarin skeleton” (Bioorg Med Chem, 2012).
Converted amounts (≈) assume the structure as drawn.

Assays:
HL-60 = experiment: Cytotoxicity against human HL60 cells after 48 hrs by MTT assay; type: functional, cell-based; settings: HL-60, 48 h
Summary of the method: (§1)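 ECACC cells; leukemias in RPMI 1640, MCF-7 and HT-29 in DMEM, each with 10% heat-inactivated FBS plus penicillin/streptomycin, 37 °C, 5% CO2. 8 × 10^3 cells/well seeded, compounds added after 24 h at 10^-7 to 10^-3 M (DMSO diluted in medium) for 48 h. MTT 2 h, formazan dissolved in DMSO, A560 against untreated control. IC50 from concentration–response curves, mean ± SD of at least three experiments.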

NALM-6 = experiment: Cytotoxicity against human NALM6 cells after 48 hrs by MTT assay; type: functional, cell-based; settings: NALM-6, 48 h; summary of the method: as §1
MCF7 = experiment: Cytotoxicity against human MCF7 cells after 48 hrs by MTT assay; type: functional, cell-based; settings: MCF7, 48 h; summary of the method: as §1
HT-29 = experiment: Cytotoxicity against human HT-29 cells after 48 hrs by MTT assay; type: functional, cell-based; settings: HT-29, 48 h; summary of the method: as §1
HUVEC = experiment: Cytotoxicity against human HUVEC cells after 48 hrs by MTT assay; type: cell-based
Summary of the method: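 HUVECs cultured as the supplier directs, used at passages 3–8, 37 °C, 5% CO2. Seeded at 8 × 10^3/well, treated after 24 h with compounds at 10^-7 to 10^-3 M (DMSO diluted in complete medium) for 48 h. MTT 2 h, DMSO-solubilized formazan read at 560 nm against untreated cells. IC50 from concentration–response curves, at least three experiments.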

Escherichia coli = experiment: Antibacterial activity against Escherichia coli NCTC 8196 after 24 hrs by broth microdilution assay; type: functional; settings: NCTC 8196, 24 h
Summary of the method: (§2)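 MIC by broth microdilution per CLSI, compounds from 20.0 mg/mL DMSO stocks tested at 3.125–400.0 µg/mL (eight twofold dilutions) in Mueller-Hinton broth or RPMI-1640. MIC is the concentration that inhibits growth during 24 h culture, turbidity equal to blank A600 (0.06). Highest final DMSO 2.0%.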

Pseudomonas aeruginosa = experiment: Antibacterial activity against Pseudomonas aeruginosa NCTC 6749 after 24 hrs by broth microdilution assay; type: functional; settings: NCTC 6749, 24 h; summary of the method: as §2
Candida albicans = experiment: Antifungal activity against Candida albicans ATCC 10231 after 24 hrs by broth microdilution assay; type: functional; settings: ATCC 10231, 24 h; summary of the method: as §2
Enterococcus faecalis = experiment: Antibacterial activity against Enterococcus faecalis ATCC 29212 after 24 hrs by broth microdilution assay; type: functional; settings: ATCC 29212, 24 h; summary of the method: as §2
Staphylococcus aureus [1] = experiment: Antibacterial activity against methicillin-sensitive Staphylococcus aureus ATCC 29213 after 24 hrs by broth microdilution assay; type: functional; settings: ATCC 29213, 24 h
Summary of the method: (§3)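 Broth microdilution in Mueller-Hinton broth, compounds from 20.0 mg/mL DMSO stocks tested over 3.125–400.0 µg/mL (eight twofold dilutions), DMSO at most 2.0% final. MIC is the lowest concentration inhibiting growth over 24 h culture, with turbidity equal to the A600 of a medium blank (0.06). Run under CLSI guidance with ATCC quality-control strains.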

Staphylococcus aureus [2] = experiment: Antibacterial activity against methicillin-resistant Staphylococcus aureus A3 patient isolate after 24 hrs by broth microdilution assay; type: functional; settings: A3, 24 h; summary of the method: as §3
Staphylococcus aureus [3] = experiment: Antibacterial activity against methicillin-resistant Staphylococcus aureus A7 patient isolate after 24 hrs by broth microdilution assay; type: functional; settings: A7, 24 h; summary of the method: as §3
Staphylococcus aureus [4] = experiment: Antibacterial activity against methicillin-resistant Staphylococcus aureus D5 patient isolate after 24 hrs by broth microdilution assay; type: functional; settings: D5, 24 h; summary of the method: as §3
Staphylococcus aureus [5] = experiment: Antibacterial activity against methicillin-sensitive Staphylococcus aureus ATCC 29213 incubated for 24 hrs followed by washout measured after 24 hrs by broth microdilution assay; type: functional; settings: ATCC 29213, 24 h
Summary of the method: (§4)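 MBC: after the 24 h broth microdilution MIC run (3.125–400.0 µg/mL in Mueller-Hinton broth, DMSO at most 2.0%), 10 µL from the MIC, 2× MIC and 4× MIC wells was subcultured into compound-free broth for 24 h. MBC is the lowest concentration with no visible growth, i.e. at least 99.9% kill of the original inoculum; bactericidal if MBC is at most 4× MIC.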

Staphylococcus aureus [6] = experiment: Antibacterial activity against methicillin-resistant Staphylococcus aureus A3 patient isolate incubated for 24 hrs followed by washout measured after 24 hrs by broth microdilution assay; type: functional; settings: A3, 24 h; summary of the method: as §4
Staphylococcus aureus [7] = experiment: Antibacterial activity against methicillin-resistant Staphylococcus aureus A7 patient isolate incubated for 24 hrs followed by washout measured after 24 hrs by broth microdilution assay; type: functional; settings: A7, 24 h; summary of the method: as §4
Staphylococcus aureus [8] = experiment: Antibacterial activity against methicillin-resistant Staphylococcus aureus D5 patient isolate incubated for 24 hrs followed by washout measured after 24 hrs by broth microdilution assay; type: functional; settings: D5, 24 h; summary of the method: as §4
[9] = Therapeutic index ratio of IC50 for human HUVEC cells to IC50 for human HL60 cells; type: cell-based; settings: HUVEC cells versus HL60 cells
[10] = Therapeutic index ratio of IC50 for human HUVEC cells to IC50 for human NALM6 cells; type: cell-based; settings: HUVEC cells versus NALM6 cells, read-out: Ratio IC50
[11] = Therapeutic index ratio of IC50 for human HUVEC cells to IC50 for human MCF7 cells; type: cell-based; settings: HUVEC cells versus MCF7 cells, read-out: Ratio IC50

Row | SMILES | IC50 (HL-60) [µM] | IC50 (NALM-6) [µM] | IC50 (MCF7) [µM] | IC50 (HT-29) [µM] | IC50 (HUVEC) [µM] | further results
1 | C=C1C(=O)Oc2cc(OC)ccc2C1C (centres undefined) | 54.5 | 53.6 | 73 | 70 | 57.4 | –
2 | C=C1C(=O)Oc2cc(OC)ccc2C1CCCC (centres undefined) | 5.4 | 6.2 | 7.1 | 10.2 | 5.1 | MIC (Escherichia coli): > 400 µg/mL; MIC (Pseudomonas aeruginosa): > 400 µg/mL; MIC (Candida albicans): > 400 µg/mL; MIC (Enterococcus faecalis): 200 µg/mL (≈ 812 µM); MIC (Staphylococcus aureus [1]): 50 µg/mL (≈ 203 µM); MIC (Staphylococcus aureus [2]): 50 µg/mL (≈ 203 µM); MIC (Staphylococcus aureus [3]): 50 µg/mL (≈ 203 µM); MIC (Staphylococcus aureus [4]): 50 µg/mL (≈ 203 µM); MBC (Staphylococcus aureus [5]): 100 µg/mL (≈ 406 µM); MBC (Staphylococcus aureus [6]): 100 µg/mL (≈ 406 µM); MBC (Staphylococcus aureus [7]): 100 µg/mL (≈ 406 µM); MBC (Staphylococcus aureus [8]): 200 µg/mL (≈ 812 µM)
3 | C=C1C(=O)Oc2cc(OC)ccc2C1C(C)C (centres undefined) | 0.56 | 0.85 | 0.87 | 1.7 | 3.12 | selectivity ratio [9]: 5.6; selectivity ratio [10]: 4; selectivity ratio [11]: 4; MIC (Escherichia coli): > 400 µg/mL; MIC (Pseudomonas aeruginosa): > 400 µg/mL; MIC (Candida albicans): > 400 µg/mL
4 | C=CC1C(=C)C(=O)Oc2cc(OC)ccc21 (centres undefined) | 51.7 | 56.6 | 62 | 42 | 57.3 | –
5 | C=C1C(=O)Oc2cc(OC)cc(OC)c2C1C (centres undefined) | 5.2 | 6 | 4.1 | 7.2 | – | –
6 | C=C1C(=O)Oc2cc(OC)cc(OC)c2C1CCCC (centres undefined) | 3.4 | 4.6 | 3.3 | 5.2 | – | –
7 | C=C1C(=O)Oc2cc(OC)cc(OC)c2C1C(C)C (centres undefined) | 1.3 | 3 | 2.1 | 2.2 | – | –
8 | C=CC1C(=C)C(=O)Oc2cc(OC)cc(OC)c21 (centres undefined) | 8.4 | 9.3 | 6.2 | 5.9 | – | –
9 | C=C1C(=O)Oc2cc3c(cc2C1C)OCO3 (centres undefined) | 59.4 | 60.7 | 40.9 | 38.4 | – | –
10 | C=C1C(=O)Oc2cc3c(cc2C1CCCC)OCO3 (centres undefined) | 0.75 | 0.6 | 0.54 | 1.8 | – | –
11 | C=C1C(=O)Oc2cc3c(cc2C1C(C)C)OCO3 (centres undefined) | 3.3 | 0.7 | 0.87 | 1.5 | – | –
12 | C=CC1C(=C)C(=O)Oc2cc3c(cc21)OCO3 (centres undefined) | 7.85 | 7.82 | 9.8 | 6.2 | – | –
13 | C=C1C(=O)Oc2ccc3ccccc3c2C1C (centres undefined) | 4.8 | 5.5 | 5.17 | 7.26 | 6.69 | –
14 | C=C1C(=O)Oc2ccc3ccccc3c2C1CCCC (centres undefined) | 0.72 | 2.1 | 2.75 | 2.9 | 3.83 | MIC (Escherichia coli): > 400 µg/mL; MIC (Pseudomonas aeruginosa): > 400 µg/mL; MIC (Candida albicans): > 400 µg/mL; MIC (Enterococcus faecalis): 25 µg/mL (≈ 93.9 µM); MIC (Staphylococcus aureus [1]): 6.25 µg/mL (≈ 23.5 µM); MIC (Staphylococcus aureus [2]): 3.12 µg/mL (≈ 11.7 µM); MIC (Staphylococcus aureus [3]): 6.25 µg/mL (≈ 23.5 µM); MIC (Staphylococcus aureus [4]): 3.12 µg/mL (≈ 11.7 µM); MBC (Staphylococcus aureus [5]): 12.5 µg/mL (≈ 46.9 µM); MBC (Staphylococcus aureus [6]): 6.25 µg/mL (≈ 23.5 µM); MBC (Staphylococcus aureus [7]): 6.25 µg/mL (≈ 23.5 µM); MBC (Staphylococcus aureus [8]): 6.25 µg/mL (≈ 23.5 µM)
15 | C=C1C(=O)Oc2ccc3ccccc3c2C1C(C)C (centres undefined) | 0.7 | 0.72 | 0.48 | 2.67 | 4.03 | selectivity ratio [9]: 5.8; selectivity ratio [10]: 5.6; selectivity ratio [11]: 8; MIC (Escherichia coli): > 400 µg/mL; MIC (Pseudomonas aeruginosa): > 400 µg/mL; MIC (Candida albicans): > 400 µg/mL
16 | C=CC1C(=C)C(=O)Oc2ccc3ccccc3c21 (centres undefined) | 5.7 | 6 | 4.7 | 9.7 | 6.1 | –
17 | C=C1C(=O)Oc2ccc3ccc(O)cc3c2C1C (centres undefined) | 5.81 | 5.77 | 6.22 | 4.3 | – | –
18 | C=C1C(=O)Oc2ccc3ccc(O)cc3c2C1CCCC (centres undefined) | 0.62 | 0.56 | 1.88 | 1.73 | – | –
19 | C=C1C(=O)Oc2ccc3ccc(O)cc3c2C1C(C)C (centres undefined) | 0.58 | 0.59 | 0.36 | 0.49 | – | –
20 | C=CC1C(=C)C(=O)Oc2ccc3ccc(O)cc3c21 (centres undefined) | 3.43 | 0.79 | 4.8 | 6.5 | – | –
